Experimental data taken from ChEMBL document CHEMBL1153578, “Synthesis and evaluation of anti-tumor activities of N4 fatty acyl amino acid derivatives of 1-beta-arabinofuranosylcytosine” (Eur J Med Chem, 2009).

Assays:
HL-60 = assay: Cytotoxicity against human HL60 cells after 48 hrs by MTT assay; type: functional, cell-based; conditions: HL-60, 48 h
Procedure, shortened: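 HL-60 cells were grown in RPMI 1640 with 10% FBS and penicillin/streptomycin, seeded at 5 × 10⁴/mL, and exposed to 5 concentrations (0.01–1.00) in PBS with 4% DMSO, in triplicate. MTT was added at 5 mg/mL for 4 h at 37 °C. Plates were centrifuged (1000 r/min, 10 min), supernatant discarded, and crystals dissolved in DMSO. Read at OD 570/630 nm, blank-corrected against control; IC50 = concentration giving 50% cell death.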

HeLa = assay: Cytotoxicity against human HeLa cells after 48 hrs by MTT assay; type: functional, cell-based
Procedure, shortened: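 HeLa cells were grown in DMEM with 10% FBS and penicillin/streptomycin, seeded at 5 × 10⁴/mL, and treated with 0.5, 1.0, 5.0, 10 and 50 of compound in PBS with 4% DMSO, in triplicate. MTT (5 mg/mL) was added for 4 h at 37 °C without centrifugation, then supernatant removed and formazan dissolved in DMSO. Read at 570 nm (reference 630 nm) with survival normalized to medium-blanked control; IC50 = concentration causing 50% cell death.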

CCRF S-180 [1] = assay: Antitumor activity against mouse S180 cells xenografted in ip dosed Kunming mouse assessed as tumor growth inhibition after 7 days; type: functional
Procedure, shortened: (§1)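 Kunming mice received 0.2 mL of S180 cells (passaged in mouse abdomen, harvested day 8, 2.0 × 10⁷/mL) and were randomized into groups of 10. Compounds were given at 7.8 mmol/L in 0.5% CMC-Na (solution or suspension), 0.2 mL i.p. daily for 7 days. Mice were then sacrificed and tumors weighed. Inhibition = (mean control weight − mean treated weight)/mean control weight × 100%.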

CCRF S-180 [2] = assay: Antitumor activity against mouse S180 cells xenografted in ip dosed Kunming mouse assessed as tumor weight after 7 days; type: functional; procedure, shortened: as §1
[3] = Lipophilicity, log P of the compound; type: physicochemical; conditions: octanol/water

Structure (SMILES) | IC50 (HL-60) | IC50 (HeLa) | TGI (CCRF S-180 [1]) | Activity (CCRF S-180 [2]) | logP [3]
CCCCCCCCCCCCCC(=O)N[C@@H](Cc1ccc(O)cc1)C(=O)Nc1ccn([C@H]2O[C@@H](CO)[C@H](O)[C@H]2O)c(=O)n1 | 1710 nM | 39.1 µM | 11.4% | 1.125 g | 0.9
CCCCCCCCCCCCCCCCCC(=O)N[C@@H](CCCNC(=N)N)C(=O)Nc1ccn([C@H]2O[C@@H](CO)[C@H](O)[C@H]2O)c(=O)n1 | 1700 nM | 12.1 µM | 8.1% | 1.168 g | 0.61
CCCCCCCCCCCCCC(=O)N[C@@H](CCSC)C(=O)Nc1ccn([C@H]2O[C@@H](CO)[C@H](O)[C@H]2O)c(=O)n1 | 272 nM | 8.02 µM | 37.6% | 0.793 g | 0.88
CCCCCCCCCCCCCCCCCC(=O)N[C@H](C(=O)Nc1ccn([C@H]2O[C@@H](CO)[C@H](O)[C@H]2O)c(=O)n1)C(C)C | 31900 nM | 13 µM | 58.9% | 0.523 g | 0.91
CCCCCCCCCCCCCCCCCC(=O)N[C@@H](CCSC)C(=O)Nc1ccn([C@H]2O[C@@H](CO)[C@H](O)[C@H]2O)c(=O)n1 | 803 nM | 9 µM | 65.5% | 0.438 g | 1.09
CCCCCCCCCC(=O)N[C@@H](CCSC)C(=O)Nc1ccn([C@H]2O[C@@H](CO)[C@H](O)[C@H]2O)c(=O)n1 | 280 nM | 3 µM | 25.6% | 0.944 g | 0.68
CCCCCCCCCCCCCCCCCC(=O)N[C@@H](Cc1ccc(O)cc1)C(=O)Nc1ccn([C@H]2O[C@@H](CO)[C@H](O)[C@H]2O)c(=O)n1 | 1150 nM | 10 µM | 16.5% | 1.06 g | 0.97
Nc1ccn([C@@H]2O[C@H](CO)[C@@H](O)[C@@H]2O)c(=O)n1 [CYTARABINE] | 118 nM | 464 µM | – | – | –
CCCCCCCCCCCCCCCCCC(=O)N[C@@H](CCC(=O)O)C(=O)Nc1ccn([C@H]2O[C@@H](CO)[C@H](O)[C@H]2O)c(=O)n1 | 1140 nM | 19 µM | 12.9% | 1.106 g | 0.5
CCCCCCCCCC(=O)N[C@@H](Cc1ccc(O)cc1)C(=O)Nc1ccn([C@H]2O[C@@H](CO)[C@H](O)[C@H]2O)c(=O)n1 | 2980 nM | 1 µM | 19.1% | 1.028 g | 0.81
CCCCCCCCCCCCCC(=O)N[C@@H](CCCNC(=N)N)C(=O)Nc1ccn([C@H]2O[C@@H](CO)[C@H](O)[C@H]2O)c(=O)n1 | 405 nM | 32 µM | 39.2% | 0.773 g | 0.45
CCCCCCCCCCCCCC(=O)N[C@@H](CCC(=O)O)C(=O)Nc1ccn([C@H]2O[C@@H](CO)[C@H](O)[C@H]2O)c(=O)n1 | 502 nM | 41 µM | 24.6% | 0.958 g | 0.25
CCCCCCCCCC(=O)N[C@@H](CCCNC(=N)N)C(=O)Nc1ccn([C@H]2O[C@@H](CO)[C@H](O)[C@H]2O)c(=O)n1 | 584 nM | 6 µM | 15.7% | 1.071 g | 0.76
CCCCCCCCCC(=O)N[C@H](C(=O)Nc1ccn([C@H]2O[C@@H](CO)[C@H](O)[C@H]2O)c(=O)n1)C(C)C | 2040 nM | 4.99 µM | 7% | 1.181 g | 0.78
CCCCCCCCCCCCCC(=O)N[C@H](C(=O)Nc1ccn([C@H]2O[C@@H](CO)[C@H](O)[C@H]2O)c(=O)n1)C(C)C | 32300 nM | 26 µM | 8.4% | 1.163 g | 0.9
CCCCCCCCCC(=O)N[C@@H](CCC(=O)O)C(=O)Nc1ccn([C@H]2O[C@@H](CO)[C@H](O)[C@H]2O)c(=O)n1 | 1860 nM | 5 µM | 15.6% | 1.072 g | -0.28
